ChEMBL document CHEMBL1145545, “Discovery of a novel A2B adenosine receptor antagonist as a clinical candidate for chronic inflammatory airway diseases” (J Med Chem, 2008)

Key:
Adenosine receptor A2b = target: T1, Adenosine receptor A2b (Homo sapiens, UniProt P29275); test: Displacement of [3H]ZM-241385 from human recombinant adenosine A2B receptor expressed in HEK293 cells; assay type: cell-based
T1 sequence (P29275 whole entry): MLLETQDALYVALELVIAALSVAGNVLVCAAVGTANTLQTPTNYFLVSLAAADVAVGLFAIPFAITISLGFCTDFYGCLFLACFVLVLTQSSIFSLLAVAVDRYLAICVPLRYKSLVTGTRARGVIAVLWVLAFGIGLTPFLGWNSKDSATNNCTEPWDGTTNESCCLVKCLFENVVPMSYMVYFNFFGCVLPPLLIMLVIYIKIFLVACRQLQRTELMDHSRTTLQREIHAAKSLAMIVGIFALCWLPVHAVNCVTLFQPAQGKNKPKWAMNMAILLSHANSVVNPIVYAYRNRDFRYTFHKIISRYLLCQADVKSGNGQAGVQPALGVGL
Summary of the method: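 Membranes from HEK293 cells stably expressing human A2B receptor; competition with 10 nM radioligand, 50 µg membrane protein, in 50 mM Tris/1 mM EDTA with 1 U/mL adenosine deaminase, 25 °C for 90 min with gentle agitation; filtration, four ice-cold Tris/MgCl2 washes. Nonspecific binding defined with 10 µM unlabelled ligand; Ki calculated.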

Adenosine receptor A1 = target: T2, Adenosine receptor A1 (Homo sapiens, UniProt P30542); test: Displacement of [3H]CPX from human recombinant adenosine A1 receptor expressed in CHO cells; assay type: cell-based
T2 sequence (P30542 whole entry): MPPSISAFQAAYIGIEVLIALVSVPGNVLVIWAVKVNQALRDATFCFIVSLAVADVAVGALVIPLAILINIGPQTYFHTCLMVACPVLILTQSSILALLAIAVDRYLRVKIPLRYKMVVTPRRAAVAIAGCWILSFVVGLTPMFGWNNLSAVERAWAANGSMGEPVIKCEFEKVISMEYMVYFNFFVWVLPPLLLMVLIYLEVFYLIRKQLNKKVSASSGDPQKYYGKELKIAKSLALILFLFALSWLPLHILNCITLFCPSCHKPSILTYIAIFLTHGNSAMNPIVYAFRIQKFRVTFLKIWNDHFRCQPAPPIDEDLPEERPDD
Summary of the method: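 CHO cell membranes stably expressing human A1 receptor; 0.5 nM [3H]CPX competed with test compound in 50 mM Tris/1 mM EDTA plus 1 U/mL adenosine deaminase, 25 °C, 90 min, gentle agitation; filtration and four ice-cold Tris/MgCl2 washes. Nonspecific binding defined with 1 µM CPX; Ki values derived.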

Adenosine receptor A3 = target: T3, Adenosine receptor A3 (Homo sapiens, UniProt P0DMS8); test: Displacement of [125I]ABMECA from human recombinant adenosine A3 receptor expressed in CHO cells; assay type: cell-based
T3 sequence (P0DMS8 whole entry): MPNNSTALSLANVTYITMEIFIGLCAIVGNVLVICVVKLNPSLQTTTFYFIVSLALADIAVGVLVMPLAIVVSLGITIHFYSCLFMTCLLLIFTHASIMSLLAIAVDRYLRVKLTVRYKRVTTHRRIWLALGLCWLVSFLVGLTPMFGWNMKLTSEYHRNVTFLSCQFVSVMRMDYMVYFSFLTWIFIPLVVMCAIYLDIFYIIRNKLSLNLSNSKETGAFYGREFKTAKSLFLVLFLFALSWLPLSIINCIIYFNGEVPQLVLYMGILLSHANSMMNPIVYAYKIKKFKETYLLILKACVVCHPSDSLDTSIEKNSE
Summary of the method: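 Human A3 receptor stably expressed in CHO cells; membranes incubated with 0.1 nM 125I-AB-MECA and test compound in 50 mM Tris, 1 mM EDTA, 10 mM MgCl2 plus 1 U/mL adenosine deaminase, 25 °C, 90 min; filtration, four ice-cold washes. Nonspecific binding defined with 1 µM IB-MECA; Ki determined.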

Homo sapiens [1] = organism: Homo sapiens; test: Selectivity for human recombinant adenosine A2B receptor over human recombinant adenosine A1 receptor
Adenosine receptor A2a = Adenosine receptor A2a (Homo sapiens, UniProt P29274); test: Displacement of [3H]ZM-241385 from human recombinant adenosine A2A receptor expressed in HEK293 cells; assay type: cell-based
Summary of the method: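 Membranes from HEK293 cells stably expressing human A2A receptor; 2 nM radioligand competed in 50 mM Tris/1 mM EDTA with 1 U/mL adenosine deaminase for 90 min at 25 °C with agitation; filtration, four ice-cold Tris/MgCl2 washes. Nonspecific binding defined with 1 µM unlabelled ligand; Ki computed.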

Homo sapiens [2] = organism: Homo sapiens; test: Selectivity for human recombinant adenosine A2B receptor over human recombinant adenosine A3 receptor
Homo sapiens [3] = organism: Homo sapiens; test: Selectivity for human recombinant adenosine A2B receptor over human recombinant adenosine A2A receptor

Sequence of Adenosine receptor A2a (P29274 whole entry): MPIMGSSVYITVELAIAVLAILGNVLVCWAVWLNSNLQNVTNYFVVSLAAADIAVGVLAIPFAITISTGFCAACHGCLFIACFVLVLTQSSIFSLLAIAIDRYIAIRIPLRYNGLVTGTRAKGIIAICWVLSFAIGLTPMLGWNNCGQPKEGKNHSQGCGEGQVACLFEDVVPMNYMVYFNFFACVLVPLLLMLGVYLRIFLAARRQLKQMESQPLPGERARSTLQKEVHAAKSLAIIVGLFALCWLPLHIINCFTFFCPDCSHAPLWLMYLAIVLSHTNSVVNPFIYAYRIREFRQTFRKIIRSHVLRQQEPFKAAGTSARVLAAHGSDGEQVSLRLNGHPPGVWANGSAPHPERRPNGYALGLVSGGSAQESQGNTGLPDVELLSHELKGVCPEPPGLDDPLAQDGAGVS

| SMILES | Ki (Adenosine receptor A2b) [nM] | Ki (Adenosine receptor A1) [nM] | Ki (Adenosine receptor A3) [nM] | Ratio Ki (Homo sapiens [1]) | Ki (Adenosine receptor A2a) [nM] | Ratio Ki (Homo sapiens [2]) | Ratio Ki (Homo sapiens [3]) |
| --- | --- | --- | --- | --- | --- | --- | --- |
| Cn1c(=O)n(CC2CC2)c(=O)c2[nH]c(-c3cnn(Cc4cccc(C(F)(F)F)c4)c3)nc21 | 21 | 167 | 160 | 8 | 312 | 7 | 15 |
| CCCn1c(=O)c2[nH]c(-c3cnn(Cc4cc(-c5ccc(Cl)cc5)on4)c3)nc2n(CC)c1=O | 42 | 200 |  | 5 | 781 |  | 18 |
| CCn1c(=O)n(CC(C)C)c(=O)c2[nH]c(-c3cnn(Cc4cccc(F)c4)c3)nc21 | 31 | 1480 | 324 | 47 | 3850 | 10 | 124 |
| CCn1c(=O)c2nc(-c3cnn(Cc4cccc(C(F)(F)F)c4)c3)[nH]c2n(CC)c1=O |  |  |  | 44 |  | 34 | 34 |
| CCCn1c(=O)c2[nH]c(-c3cnn(Cc4ccc(C)nc4)c3)nc2n(CC)c1=O | 45 | 1520 | 290 | 33 | 670 | 6 | 15 |
| CCCn1c(=O)c2[nH]c(-c3cnn(Cc4cccc(C(F)(F)F)c4)c3)nc2n(C)c1=O | 14 | 441 | 408 | 31 | 450 | 29 | 32 |
| CCCn1c(=O)c2[nH]c(-c3cnn(Cc4cccnc4)c3)nc2n(CC)c1=O | 22 | 522 |  | 23 | 312 |  | 14 |
| CCn1c(=O)n(CC2CC2)c(=O)c2[nH]c(-c3cn[nH]c3)nc21 | 38 | 76 |  | 2 | 234 |  | 6 |
| Cn1c(=O)c2nc(-c3cnn(Cc4cccc(C(F)(F)F)c4)c3)[nH]c2n(C)c1=O |  |  |  | 992 |  | 100 | 686 |
| Cn1c(=O)n(CC2CC2)c(=O)c2[nH]c(-c3cnn(Cc4ccccc4)c3)nc21 | 11 | 154 | 91 | 14 | 149 | 8 | 13 |
| CCCn1c(=O)c2[nH]c(-c3cnn(Cc4ccc[n+]([O-])c4)c3)nc2n(CC)c1=O | 506 | 1120 |  | 2 | 1950 |  | 4 |
| CCCn1c(=O)c2[nH]c(-c3cnn(Cc4cccc(C(F)(F)F)c4)c3)nc2n(CCC)c1=O |  |  |  | 12 |  | 10 | 28 |
| CCCn1c(=O)c2[nH]c(-c3cnn(Cc4ccccc4)c3)nc2n(C)c1=O | 19 | 582 |  | 30 | 125 |  | 6 |
| CC(C)Cn1c(=O)c2[nH]c(-c3cn[nH]c3)nc2n(C)c1=O | 42 | 376 |  | 9 | 1390 |  | 33 |
| CC(C)Cn1c(=O)c2[nH]c(-c3cnn(Cc4cccc(C(F)(F)F)c4)c3)nc2n(C)c1=O | 199 | 617 |  | 3 | 633 |  | 3 |
| CCCn1c(=O)c2[nH]c(-c3cnn(Cc4noc(-c5ccc(Cl)cc5)n4)c3)nc2n(CC)c1=O | 335 | > 6000 |  | > 18 | > 5000 |  | > 15 |
| CCCCn1c(=O)c2[nH]c(-c3cnn(Cc4cccc(F)c4)c3)nc2n(C)c1=O | 26 | 305 |  | 11 | 217 |  | 8 |
